Laboratory results taken from ChEMBL document CHEMBL4411319, “Discovery of Macrocyclic Inhibitors of Apurinic/Apyrimidinic Endonuclease 1” (J Med Chem, 2019).

Key:
[1] = biological target: T1, DNA repair nuclease/redox regulator APEX1 (Homo sapiens, UniProt P27695); assay: Inhibition of full length human APE1 assessed as reduction in endonuclease activity by measuring DNA cleavage of abasic sites using 6-FAM labelled two annealed oligonucleotides as AP site mimic substrate by fluorescence-based assay
Procedure, shortened: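 Purified full-length APE1 (0.25-1.25 nM) added at once to 50 nM annealed duplex: 5'-6-FAM-labelled AP-site-mimic strand paired with a quencher-labelled strand. Buffer 50 mM Tris, 1 mM MgCl2, 50 mM NaCl, pH 7.5. Compound in triplicate, 10-point 1:2 dilution from 100 μM. Fluorescence from cleavage read kinetically at five 1-min intervals. Reaction rate compared with DMSO vehicle.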

[2] = Cytotoxicity against human Pa02C cells after 48 hrs by Alamar Blue-based assay; assay type: functional, cell-based
Procedure, shortened: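 Patient-derived pancreatic Pa02c cells, low passage, kept in DMEM with 10% FBS. Plated at 2000 cells/well on poly-D-lysine-coated plates and grown overnight at 37 °C, 5% CO2. Dosed in 5% FBS DMEM from 100 μM, 1:2 serial dilution, 5 points, with DMSO vehicle and drug-background wells. Grown 48 h, then fresh medium with 10% Alamar Blue for 4 h and fluorescence read. Background subtracted, normalized to media alone, mean with standard error.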

[3] = biological target: T1, DNA repair nuclease/redox regulator APEX1; assay: Inhibition of APE1 in human ST8814 cells assessed as effect on MMS-induced DNA damage by measuring tail DNA level at 100 uM after 1 hr in presence of MMS by comet assay; assay type: cell-based; set-up: scale not given: the % may be the effect or the level left
Procedure, shortened: (§1)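 Malignant peripheral nerve sheath tumor ST8814 cells seeded at 130,000/well in DMEM + 10% FBS and grown overnight. Treated 1 h at 37 °C in Opti-MEM with compound (100 μM or EC30) alone or with 1.0 mM MMS. Trypsinized, then alkaline comet assay: lysis 60 min, unwinding at pH 13 for 20 min, electrophoresis at 1 V/cm for 30 min, SYBR Gold stain. Percent tail DNA averaged over 20 comets; two independent experiments.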

[4] = Induction of DNA damage in human ST8814 cells measuring tail DNA level at 100 uM after 1 hr in presence of MMS by comet assay (reference value: 16%); assay type: functional; procedure, shortened: as §1

T1 sequence (P27695 whole entry): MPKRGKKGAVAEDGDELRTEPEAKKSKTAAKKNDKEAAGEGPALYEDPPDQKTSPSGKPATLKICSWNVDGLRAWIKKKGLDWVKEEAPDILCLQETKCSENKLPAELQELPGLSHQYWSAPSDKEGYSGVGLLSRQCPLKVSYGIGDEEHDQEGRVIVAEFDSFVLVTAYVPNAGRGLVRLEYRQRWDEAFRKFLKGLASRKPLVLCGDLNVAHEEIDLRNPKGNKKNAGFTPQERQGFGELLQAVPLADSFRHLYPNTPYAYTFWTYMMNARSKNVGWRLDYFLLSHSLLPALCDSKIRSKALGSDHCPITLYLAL

Row | Structure (SMILES) | IC50 [1] | inhibition [1] | EC50 [2] | Activity [3] | Activity [4]
1 | Cc1ccc(S(=O)(=O)n2cccc2[C@@H]2NC(=O)[C@H](Cc3c[nH]c4ccccc34)NC(=O)C[C@@H](CCc3ccccc3)NC(=O)C/C=C/[C@@H]2C)cc1 | 2.7 µM |  | > 100 µM | 54% | 12%
2 | Cc1ccc(S(=O)(=O)n2cccc2[C@@H]2NC(=O)[C@H](Cc3c[nH]c4ccccc34)NC(=O)CCCOC(=O)C/C=C/[C@@H]2C)cc1 | 10.6 µM |  | > 100 µM |  | 
3 | C[C@H]1/C=C/CC(=O)OCCC(Oc2ccc3c(c2)OCO3)C(=O)N[C@@H](Cc2c[nH]c3ccccc23)C(=O)N[C@H]1c1ccccc1 (stereo partly specified) | 1.8 µM | Dose-dependent effect |  |  | 
4 | Cc1ccc(S(=O)(=O)n2cccc2[C@@H]2NC(=O)[C@H](Cc3c[nH]c4ccccc34)NC(=O)C[C@@H](Cc3ccc(Cl)cc3)NC(=O)C/C=C/[C@@H]2C)cc1 | 1.9 µM |  | > 100 µM |  | 
5 | CC(=O)Nc1sc2c(c1-c1nc3ccccc3s1)CCN(C(C)C)C2 |  |  |  | 34% | 17%
6 | Cc1ccc(S(=O)(=O)n2cccc2[C@@H]2NC(=O)[C@H](Cc3c[nH]c4ccccc34)NC(=O)C(Oc3ccccc3)CCOC(=O)C/C=C/[C@@H]2C)cc1 (stereo partly specified) |  | Dose-dependent effect |  |  | 
7 | Cc1ccc(S(=O)(=O)n2cccc2[C@@H]2NC(=O)[C@H](Cc3c[nH]c4ccccc34)NC(=O)CCCCOC(=O)C/C=C/[C@@H]2C)cc1 | 9.3 µM |  | > 100 µM | 27% | 26%
8 | C[C@H]1/C=C/CC(=O)N[C@H](c2ccc(C(F)(F)F)cc2)CC(=O)N[C@@H](Cc2c[nH]c3ccccc23)C(=O)N[C@H]1c1ccccc1 | 26.5 µM |  | 58.5 µM | 67% | 12%
9 | Cc1ccc(S(=O)(=O)n2cccc2[C@@H]2NC(=O)[C@H](Cc3c[nH]c4ccccc34)NC(=O)C(c3ccccc3)CCOC(=O)C/C=C/[C@@H]2C)cc1 (stereo partly specified) |  | Dose-dependent effect |  |  | 
10 | Cc1ccc([C@@H]2CC(=O)N[C@@H](Cc3c[nH]c4ccccc34)C(=O)N[C@@H](c3cccn3S(=O)(=O)c3ccc(C)cc3)[C@@H](C)/C=C/CC(=O)N2)cc1 | 2.5 µM |  | > 100 µM | 40% | 20%
11 | C[C@H]1/C=C/CC(=O)N[C@H](c2ccc(Cl)cc2)CC(=O)N[C@@H](Cc2c[nH]c3ccccc23)C(=O)N[C@H]1c1ccccc1 | > 100 µM |  | 22 µM |  | 
12 | Cc1ccc(S(=O)(=O)n2cccc2[C@@H]2NC(=O)[C@H](Cc3c[nH]c4ccccc34)NC(=O)C[C@@H](c3ccc(Cl)cc3)NC(=O)C/C=C/[C@@H]2C)cc1 | 12.1 µM |  | > 100 µM |  | 
13 | C[C@H]1/C=C/CC(=O)OCCCC(=O)N[C@@H](Cc2c[nH]c3ccccc23)C(=O)N[C@H]1c1ccccc1 | > 100 µM |  | > 100 µM |  | 
14 | Cc1ccc(S(=O)(=O)n2cccc2[C@@H]2NC(=O)[C@H](Cc3c[nH]c4ccccc34)NC(=O)C[C@@H](c3ccc(C(F)(F)F)cc3)NC(=O)C/C=C/[C@@H]2C)cc1 | 1.3 µM |  | > 100 µM | 95% | 18%
15 | Cc1ccc(S(=O)(=O)n2cccc2[C@@H]2NC(=O)[C@H](Cc3c[nH]c4ccccc34)NC(=O)C(Oc3ccc(C(F)(F)F)cc3)CCOC(=O)C/C=C/[C@@H]2C)cc1 (stereo partly specified) | 2.5 µM | Dose-dependent effect |  |  | 

Further lines, with some results ahead:

Row | IC50 [1] | inhibition [1] | Structure (SMILES) | EC50 [2] | Activity [3] | Activity [4]
16 | 5.7 µM |  | Cc1ccc(S(=O)(=O)n2cccc2[C@@H]2NC(=O)[C@H](Cc3c[nH]c4ccccc34)NC(=O)C[C@@H](c3ccc(F)cc3)NC(=O)C/C=C/[C@@H]2C)cc1 | > 100 µM |  | 
17 | 33.2 µM |  | Cc1ccc(S(=O)(=O)n2cccc2[C@@H]2NC(=O)[C@H](Cc3c[nH]c4ccccc34)NC(=O)CCNC(=O)C/C=C/[C@@H]2C)cc1 | 58.4 µM | 96% | 12%
18 | 63.5 µM |  | C[C@H]1/C=C/CC(=O)OCCCCC(=O)N[C@@H](Cc2c[nH]c3ccccc23)C(=O)N[C@H]1c1ccccc1 | > 50 µM |  | 
19 | 2.6 µM |  | Cc1ccc(S(=O)(=O)n2cccc2[C@@H]2NC(=O)[C@H](Cc3c[nH]c4ccccc34)NC(=O)C[C@H](CCc3ccccc3)NC(=O)C/C=C/[C@@H]2C)cc1 | > 100 µM |  | 
20 | > 50 µM |  | Cc1ccc(S(=O)(=O)n2cccc2[C@@H]2NC(=O)[C@H](Cc3c[nH]c4ccccc34)NC(=O)CCCCNC(=O)C/C=C/[C@@H]2C)cc1 | > 100 µM |  | 
21 | 55.1 µM |  | C[C@H]1/C=C/CC(=O)N[C@H](c2ccc(F)cc2)CC(=O)N[C@@H](Cc2c[nH]c3ccccc23)C(=O)N[C@H]1c1ccccc1 | 36.2 µM |  | 
22 | 52.6 µM |  | Cc1ccc(S(=O)(=O)n2cccc2[C@@H]2NC(=O)[C@H](Cc3c[nH]c4ccccc34)NC(=O)C[C@@H](c3cccc(C(F)(F)F)c3)NC(=O)C/C=C/[C@@H]2C)cc1 | 6.7 µM |  | 
23 | 29.2 µM |  | Cc1ccc(S(=O)(=O)n2cccc2[C@@H]2NC(=O)[C@H](Cc3c[nH]c4ccccc34)NC(=O)CCCNC(=O)C/C=C/[C@@H]2C)cc1 | 35 µM |  | 
